FID counter – compounds displacing fluorescent DNA intercalator, primary screen, artefact control for HCV NS3 helicase inhibitor project, biochemical, FID fluorescence. inhibition, % at 7.9 µM. DNA fluorescent intercalator displacement. AID 1845, 2009. actives 0.17% (n = 290,000); in the data active means inhibition above about 37%;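 further: higher means more ethidium bromide displaced from hairpin DNA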
HCV core dimer – inhibitors of HCV core protein dimerization, primary screen, biochemical, TR-FRET, high-throughput. actives 0.33% (n = 300,000). TR-FRET GST/Flag-core106 dimerization, 1536-well. inhibition, % at 5 µM;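 active means inhibition above the mean of all tested compounds plus 3 SD, set per screening campaign, cut at about 45% in these data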
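test system = GST/Flag-tagged HCV core106 proteins | probe or stimulus = Eu donor and XL665 acceptor anti-tag antibodies | times = compound-protein-antibody incubation 4 h at 22.5 °C | signal = TR-FRET, excitation 340 nm, emission 617 and 671 nm | measure = percent inhibition of core106 dimerization signal | controls = wells lacking GST-core106 and wells with excess unlabelled core106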
MEX-5 binding – MEX-5 zinc finger RNA-binding disruptors – biochemical, C. elegans, fluorescence polarization, MLPCN library, primary screen | Zinc finger protein mex-5 (Caenorhabditis elegans), Q9XUB2 | MEX-5/FITC-TCR2 RNA binding; hits give low values | activity score (negative = inhibition of binding), % at 10 µM | actives 0.38% (n = 300,000);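 active means inhibition past about -25% in most replicates, and total fluorescence under double the plate's negative control median, limit read from the data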
Target sequence (Q9XUB2 whole entry, looked up): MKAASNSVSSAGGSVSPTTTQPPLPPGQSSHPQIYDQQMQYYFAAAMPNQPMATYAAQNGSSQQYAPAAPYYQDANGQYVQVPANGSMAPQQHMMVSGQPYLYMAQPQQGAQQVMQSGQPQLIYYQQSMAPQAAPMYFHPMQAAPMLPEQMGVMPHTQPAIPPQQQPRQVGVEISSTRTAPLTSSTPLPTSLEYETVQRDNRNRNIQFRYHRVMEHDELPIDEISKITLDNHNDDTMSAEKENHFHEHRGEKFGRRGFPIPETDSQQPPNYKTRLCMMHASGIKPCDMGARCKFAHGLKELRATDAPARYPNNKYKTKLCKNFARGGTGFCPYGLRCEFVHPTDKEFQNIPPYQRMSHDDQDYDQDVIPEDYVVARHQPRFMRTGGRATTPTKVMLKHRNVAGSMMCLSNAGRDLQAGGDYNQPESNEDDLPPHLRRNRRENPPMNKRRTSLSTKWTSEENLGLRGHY
CendR NRP1 mod – modulators of CendR peptide binding to NRP-1, primary screen, biochemical, fluorescence polarization, uHTS | Neuropilin-1 (Homo sapiens), O14786 | FAM-RPARPAR peptide binding to NRP-1 | inhibition, % at 25 µM | actives 0.85% (n = 360,000) | AID 602438, 2012;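 active means inhibition or corrected inhibition above about 18%, plus a signal ratio from 0.5 to 1.5, limit read from the data, passing the limit was not always enough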
Of the large screens only hits and unclear results are named; the others gave an inactive call. Shown are actives, neighbours in structure and some others; about 1.5% of the full set was active somewhere.

C=CCn1c(Cc2nc3ccccc3[nH]2)n[nH]c1=S	MEX-5 binding -51.1
CC(C)c1nnc(N2C(=O)C(O)=C(C(=O)c3cccs3)C2c2ccccc2)s1 (stereo unspecified)	MEX-5 binding -65.9 (no result: HCV core dimer)
COC(=O)Cc1ccc(NC(=S)NN2CCOCC2)cc1	none
Oc1ccc(-c2cnns2)c(O)c1	MEX-5 binding -61
O=C1CC[C@@H](OCc2ccccc2)CCN1CC[C@H](Sc1ccccc1)c1ccccc1	CendR NRP1 mod 29.1
O=C1C2C3CCCC3=C3CCCC3C2C(=O)N1c1ccc(Cl)cc1 (stereo unspecified)	HCV core dimer 52.2
CC(OC(=O)c1ccco1)C(=O)Nc1nc(-c2ccccc2)cs1 (stereo unspecified)	CendR NRP1 mod 30 (no result: FID counter, HCV core dimer, MEX-5 binding)
CCN(Cc1ccccc1)S(=O)(=O)c1ccc(C(=O)N(CCCN(C)C)c2nc3c(F)cccc3s2)cc1	none
CCn1c(-c2nn(C)c(C)c2Cl)n[nH]c1=S	none
CCOc1ccc(C(=O)NCc2cccnc2)cc1[N+](=O)[O-]	CendR NRP1 mod 22
C=CCNC(=O)C1CC2Cn3c(nc4cc5ccccc5cc43)C2N1C (stereo unspecified)	CendR NRP1 mod 18.9 (no result: FID counter)
CCc1ccc(C2CC(c3ccccc3)Nc3nc(N)nn32)cc1 (stereo unspecified)	none
Cn1c(=O)c(N)c2c3c(c(Br)ccc31)C(=O)c1ccccc1-2	MEX-5 binding -39
O=C(CSc1c2c(nc3ccccc13)CCCC2)NCc1ccco1	none
CCOc1ccc(C(=O)NC(C(=O)NCCc2ccc(OC(F)F)cc2)C(C)C)cc1 (stereo unspecified)	CendR NRP1 mod 23.1
O=c1[nH]c(-[n+]2ccccc2)c(/C=N/NC([S-])=Nc2ccccc2)s1	MEX-5 binding -82.2
CC(C)(C)c1cc[n+](C2=C([O-])c3ccccc3C(=O)/C2=N\S(=O)(=O)c2cccs2)cc1	CendR NRP1 mod 30.7
O=C1SC(SCc2ccccc2)=N/C1=C\c1ccc(C(=O)O)cc1	MEX-5 binding -58.2
CCN1CCN(c2cc(C)c3cc(NC(=S)NCCCN4CCc5ccccc5C4)ccc3n2)CC1	none
Cc1ccn(CCC(=O)N2CCc3ccccc32)n1	CendR NRP1 mod 20
O=C(CN1C(=O)COc2ccccc21)NCCCN1CCN(c2ccccc2F)CC1	FID counter 37
Cc1ccc(/C=N/NC(=O)Cc2ccc(Cl)cc2)s1	none
CCN1CC2([N+](=O)[O-])C=CC(=O)C([N+](=O)[O-])(C1)C2CC(=O)c1ccccc1 (stereo unspecified)	HCV core dimer 54
O=[N+]([O-])c1ccc(Nc2ccccc2)c2nonc12	none
CC1CCC(NC(=O)C2CCC(CNS(=O)(=O)c3cccc4cccnc34)CC2)CC1 (stereo unspecified)	CendR NRP1 mod 21.3
COc1ccc(N(CC(O)CN2CCCCC2)S(=O)(=O)c2ccc(C)cc2)cc1 (stereo unspecified)	CendR NRP1 mod 24
O=C(CCCC(=O)Nc1cccc(Br)c1)N/N=C/c1cc([N+](=O)[O-])ccc1O	none
Cc1ccc(CSCC2Nc3ccc(C(=O)N4CCN(c5cccc(C)c5)C(C)C4)cc3NC2=O)cc1 (stereo unspecified)	HCV core dimer 71 (no result: CendR NRP1 mod)
CCc1ccc(-c2csc3ncn(CC(=O)NCc4ccco4)c(=O)c23)cc1	none
COc1ccccc1C(=O)n1nc(-c2ccco2)nc1SC	none (no result: MEX-5 binding)
O=C1C=CN(C2OC(CO)C(O)C2O)C(=O)C1 (stereo unspecified)	none (no result: FID counter, HCV core dimer, MEX-5 binding)
Oc1cc(O)c(CN2CCOCC2)cc1CN1CCOCC1	none (no result: FID counter, HCV core dimer, MEX-5 binding)
O=C(NCc1ccccc1Cl)c1ccc2nc([C@@H]3O[C@H](CO)[C@@H](O)[C@H]3O)[nH]c2c1	none (no result: FID counter, HCV core dimer, MEX-5 binding)
O=C(c1ccccc1)N(c1ccccc1)c1ccccc1O	none (no result: FID counter, HCV core dimer, MEX-5 binding)
CCc1ccc([C@H]2[C@@H]3C(=O)C[C@@H]4C(=O)N(C5CCCCC5)C(=O)[C@@H]4[C@@H]3CN2S(=O)(=O)c2ccc(C)cc2)cc1	none (no result: FID counter, HCV core dimer, MEX-5 binding)
CCOc1ccc(NCc2cccn2-c2nnc(N3CCC(C(=O)NCCCN4CC(C)CC(C)C4)CC3)s2)cc1 (stereo unspecified)	FID counter 38
COc1ccc2c(-c3ccccc3)cc(SCC(N)=O)nc2c1	MEX-5 binding -33
CC1=NN(C(N)=S)C(=O)C1N=Nc1cccc(Cl)c1 (stereo unspecified)	none
O=C(N[C@@H]1CCC(=O)N(CC[C@H](Sc2ccc(Br)cc2)c2ccccc2)CC1)OCc1ccccc1	CendR NRP1 mod 20.0 (no result: FID counter, HCV core dimer, MEX-5 binding)
Clc1ccc(Cn2c(/C=C/c3ccco3)nc3ccccc32)cc1	HCV core dimer 58
NC(=O)c1oc2ccccc2c1NC(=O)c1ccc(F)cc1	none
Cc1ccc(NC(=S)NCCSc2ccc(Cl)cc2)cc1	none
COc1ccccc1/C=c1\sc2nc(-c3ccco3)nn2c1=O	HCV core dimer 57
COC[C@@H]1CCCN1[C@H]1CS(=O)(=O)N[C@@H]1COCc1ccccc1	none (no result: FID counter, HCV core dimer, MEX-5 binding)
CCCn1cnc2c1c(=O)n(CCCCC(C)=O)c(=O)n2C	CendR NRP1 mod 31.7 (no result: FID counter)
CCOc1ccc(/C=c2\sc3nc(-c4ccco4)nn3c2=O)cc1OCC	HCV core dimer 70, MEX-5 binding -31
Cc1ccc(-c2cnc3c(c2)C(=O)N([C@H](C)CO)C[C@@H](C)[C@@H](CN(C)C(=O)Cc2ccccc2)O3)cc1	none (no result: FID counter, HCV core dimer, MEX-5 binding)
O=C(C[n+]1cc(-c2ccccc2)n2c1CCC2)Nc1nc(-c2ccccc2)cs1	FID counter 38
C[C@H]1COc2cc(N(C)CCO)ccc2S(=O)(=O)N1	none (no result: FID counter, HCV core dimer, MEX-5 binding)
Cc1cc2nc3c(=O)n(CCc4ccccc4)c(=O)[nH]c3nc2cc1N	MEX-5 binding inconclusive
C#CCOCCOCCOCCNc1nc(N2CCN(C(=O)CCCCCCCCCCNC(=O)[C@H](CCCCN)n3cc(C[C@@H](C)CC)nn3)CC2)nc(N2CCN(C(=O)CCCCCCCCCCNC(=O)[C@H](CCCN=C(N)N)n3cc(C[C@@H](C)CC)nn3)CC2)n1	CendR NRP1 mod 40 (no result: FID counter, MEX-5 binding)
CCN(CC)C(=O)c1sc2nc(-c3cccs3)cc(-c3ccc(Cl)cc3)c2c1N	none
COC(=O)c1ccccc1NC(=O)c1cc2ccccc2o1	none
COc1cc(NCC2COc3c(ccc(OC)c3OC)C2=O)c([N+](=O)[O-])cc1OC (stereo unspecified)	none (no result: FID counter, HCV core dimer, MEX-5 binding)
CCC1=C(OC(=O)N(CC)CC)N2C(=O)OC(=NCCOC)[C@]2(Cc2ccccc2)[C@H]2C1=CC[C@H]1C(=O)N(CC)C(=O)[C@H]12	none (no result: FID counter)
C[C@H](NC(=O)[C@@H]1CCCN1C(=O)[C@@H]1CCCN1)c1ccccc1	none (no result: FID counter, HCV core dimer, MEX-5 binding)
COc1ccc(C(=O)Nc2oc(-c3ccccc3)c(-c3ccccc3)c2C#N)cc1	HCV core dimer 47
Cc1ccc(-n2c(-c3nn(C)c(C)c3Cl)n[nH]c2=S)cc1	CendR NRP1 mod 20
